The source made the active and inactive calls. The rule behind the calls is not given here.
Experiments:
[1] = Cytotoxicity against mouse 3T3-L1 cells transfected with Lenti-PPARgamma-Luc reporter assessed as cell viability at 20 uM incubated for 48 hrs by CCK-8 assay relative to control; format: toxicity, cell-based; settings: read-out: Activity
In short: (§1)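 3T3-L1-Lenti-PPARγ-Luc reporter cells (lentivirus-transduced) exposed to alkaloids at a range of concentrations. Viability by CCK-8, absorbance at 450 nm, relative to control, used to set maximum noncytotoxic concentrations. Triplicate.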

3T3-L1 [2] = test: Anti-adipogenic activity in mouse 3T3-L1 cells transfected with Lenti-PPARgamma-Luc reporter assessed as inhibition of PPARgamma expression by luminescence based microplate reader analysis; format: functional, cell-based
[3] = Cytotoxicity against mouse 3T3-L1 cells assessed as cell viability at 10 uM incubated for 48 hrs by CCK-8 assay relative to control; format: toxicity, cell-based; settings: read-out: Activity
In short: (§2)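 3T3-L1 preadipocytes seeded at 1 × 10^3 cells/well and left 12 h, then exposed to alkaloids for 48 h. Viability by CCK-8, absorbance at 450 nm, relative to control. Lovastatin 5 μM included. Mean ± SD, n = 3.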

[4] = Cytotoxicity against mouse 3T3-L1 cells transfected with Lenti-PPARgamma-Luc reporter assessed as cell viability at 10 uM incubated for 48 hrs by CCK-8 assay relative to control; format: toxicity, cell-based; settings: read-out: Activity; in short: as §1
[5] = Cytotoxicity against mouse 3T3-L1 cells assessed as cell viability at 2.5 uM incubated for 48 hrs by CCK-8 assay relative to control; format: toxicity, cell-based; settings: read-out: Activity; in short: as §2
[6] = Cytotoxicity against mouse 3T3-L1 cells transfected with Lenti-PPARgamma-Luc reporter assessed as cell viability at 5 uM incubated for 48 hrs by CCK-8 assay relative to control; format: toxicity, cell-based; settings: read-out: Activity; in short: as §1
[7] = Cytotoxicity against mouse 3T3-L1 cells transfected with Lenti-PPARgamma-Luc reporter assessed as cell viability at 2.5 uM incubated for 48 hrs by CCK-8 assay relative to control; format: toxicity, cell-based; settings: read-out: Activity; in short: as §1
[8] = Cytotoxicity against mouse 3T3-L1 cells assessed as cell viability at 5 uM incubated for 48 hrs by CCK-8 assay relative to control; format: toxicity, cell-based; settings: read-out: Activity; in short: as §2
[9] = Cytotoxicity against mouse 3T3-L1 cells assessed as cell viability at 15 uM incubated for 48 hrs by CCK-8 assay relative to control; format: toxicity, cell-based; settings: read-out: Activity; in short: as §2
[10] = Cytotoxicity against mouse 3T3-L1 cells transfected with Lenti-PPARgamma-Luc reporter assessed as cell viability at 1 uM incubated for 48 hrs by CCK-8 assay relative to control; format: toxicity, cell-based; settings: read-out: Activity; in short: as §1
[11] = Cytotoxicity against mouse 3T3-L1 cells assessed as cell viability at 20 uM incubated for 48 hrs by CCK-8 assay relative to control; format: toxicity, cell-based; settings: read-out: Activity; in short: as §2
[12] = Cytotoxicity against mouse 3T3-L1 cells transfected with Lenti-PPARgamma-Luc reporter assessed as cell viability at 0.1 uM incubated for 48 hrs by CCK-8 assay relative to control; format: toxicity, cell-based; settings: read-out: Activity; in short: as §1
3T3-L1 [13] = test: Inhibition of adipogenesis in mouse 3T3-L1 cells assessed as downregulation of PPARgamma relative protein level […] by Western blot analysis; format: functional, cell-based
In short: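 Differentiated 3T3-L1 adipocytes treated with alkaloids at several doses. Lysed in RIPA with PMSF on ice for 30 min. Proteins transferred to PVDF and blocked with 5% skim milk for 2 h at 25 °C. Primary antibody 2 h, HRP secondary 1 h. PPARγ protein level expressed relative to control. n = 3.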

[14] = Cytotoxicity against mouse 3T3-L1 cells transfected with Lenti-PPARgamma-Luc reporter assessed as cell viability at 7.5 uM incubated for 48 hrs by CCK-8 assay relative to control; format: toxicity, cell-based; settings: read-out: Activity; in short: as §1
3T3-L1 [15] = test: Anti-adipogenic activity in mouse 3T3-L1 preadipocytes assessed as inhibition of lipid accumulation incubated for 6 days by Nile Red staining based fluorescence microscopic analysis; format: functional, cell-based; settings: time 6.0 day
[16] = Cytotoxicity against mouse 3T3-L1 cells transfected with Lenti-PPARgamma-Luc reporter assessed as cell viability at 15 uM incubated for 48 hrs by CCK-8 assay relative to control; format: toxicity, cell-based; settings: read-out: Activity; in short: as §1
[17] = Cytotoxicity against mouse 3T3-L1 cells assessed as cell viability at 25 uM incubated for 48 hrs by CCK-8 assay relative to control; format: toxicity, cell-based; settings: read-out: Activity; in short: as §2
[18] = Cytotoxicity against mouse 3T3-L1 cells transfected with Lenti-PPARgamma-Luc reporter assessed as cell viability at 30 uM incubated for 48 hrs by CCK-8 assay relative to control; format: toxicity, cell-based; settings: read-out: Activity; in short: as §1
[19] = Cytotoxicity against mouse 3T3-L1 cells transfected with Lenti-PPARgamma-Luc reporter assessed as cell viability at 25 uM incubated for 48 hrs by CCK-8 assay relative to control; format: toxicity, cell-based; settings: read-out: Activity; in short: as §1
[20] = Cytotoxicity against mouse 3T3-L1 cells transfected with Lenti-PPARgamma-Luc reporter assessed as cell viability at 4 uM incubated for 48 hrs by CCK-8 assay relative to control; format: toxicity, cell-based; settings: read-out: Activity; in short: as §1
[21] = Cytotoxicity against mouse 3T3-L1 cells transfected with Lenti-PPARgamma-Luc reporter assessed as cell viability at 2 uM incubated for 48 hrs by CCK-8 assay relative to control; format: toxicity, cell-based; settings: read-out: Activity; in short: as §1
[22] = Cytotoxicity against mouse 3T3-L1 cells assessed as cell viability at 7.5 uM incubated for 48 hrs by CCK-8 assay relative to control; format: toxicity, cell-based; settings: read-out: Activity; in short: as §2
[23] = Cytotoxicity against mouse 3T3-L1 cells assessed as cell viability at 3 uM incubated for 48 hrs by CCK-8 assay relative to control; format: toxicity, cell-based; settings: read-out: Activity; in short: as §2
[24] = Cytotoxicity against mouse 3T3-L1 cells transfected with Lenti-PPARgamma-Luc reporter assessed as cell viability at 3 uM incubated for 48 hrs by CCK-8 assay relative to control; format: toxicity, cell-based; settings: read-out: Activity; in short: as §1
[25] = Cytotoxicity against mouse 3T3-L1 cells assessed as cell viability at 1 uM incubated for 48 hrs by CCK-8 assay relative to control; format: toxicity, cell-based; settings: read-out: Activity; in short: as §2

Structure (SMILES) | viability at 48 h, 20 µM [1] [%] | Activity (3T3-L1 [2]) | IC50 (3T3-L1 [2]) [µM] | viability at 48 h, 10 µM [3] [%] | viability at 48 h, 10 µM [4] [%] | viability at 48 h, 5 µM [6] [%] | viability at 48 h, 2.5 µM [7] [%] | viability at 48 h, 5 µM [8] [%] | viability at 48 h, 15 µM [9] [%] | viability at 48 h, 1 µM [10] [%] | viability at 48 h, 20 µM [11] [%] | viability at 48 h, 0.1 µM [12] [%] | inhibition (3T3-L1 [13]) | viability at 48 h, 7.5 µM [14] [%] | Activity (3T3-L1 [15]) | viability at 48 h, 15 µM [16] [%] | viability at 48 h, 25 µM [17] [%] | other results
COc1ccc(C[C@@H]2c3cc(Oc4cc(C[C@@H]5c6cc(OC)c(OC)cc6CCN5C)ccc4O)c(OC)cc3CCN2C)cc1 [NEFERINE] | < 80 | Dose-Dependent Effect | 6.1 | > 80 | > 80 | > 80 | > 80 | > 80 | < 80 | > 80 | < 80 | > 80 | Active | > 80 | Dose-Dependent Effect | < 80 | – | viability at 48 h, 2.5 µM [5]: > 80%
COc1ccc(C[C@@H]2c3cc(Oc4cc(/C=C5\CN(C)CCc6cc(OC)c(OC)cc65)ccc4O)c(OC)cc3CCN2C)cc1 | < 80 | Dose-Dependent Effect | – | > 80 | > 80 | > 80 | > 80 | > 80 | > 80 | > 80 | < 80 | > 80 | Active | > 80 | Dose-Dependent Effect | > 80 | < 80 | –
CC[C@H](C)C(=O)O[C@H]1C[C@@H](C)C=C2C=C[C@H](C)[C@H](CC[C@@H]3C[C@@H](O)CC(=O)O3)[C@H]21 [LOVASTATIN] | – | – | – | – | – | – | – | > 80 | – | – | – | – | – | – | – | – | – | –
COc1cc2c(cc1O)[C@@H](Cc1ccc(O)c(Oc3cc4c(cc3OC)CCN(C)[C@@H]4Cc3ccc(O)cc3)c1)N(C)CC2 | > 80 | Dose-Dependent Effect | – | > 80 | > 80 | > 80 | – | > 80 | > 80 | > 80 | > 80 | > 80 | Active | – | Dose-Dependent Effect | > 80 | < 80 | viability at 48 h, 30 µM [18]: < 80%; viability at 48 h, 25 µM [19]: < 80%
C=C(c1ccc(O)c(Oc2cc3c(cc2OC)CCN(C)[C@@H]3Cc2ccc(OC)cc2)c1)[C@H]1c2cc(OC)c(OC)cc2CCN1C | – | Dose-Dependent Effect | 4.6 | < 80 | < 80 | > 80 | – | > 80 | – | > 80 | – | > 80 | Active | < 80 | Dose-Dependent Effect | – | – | viability at 48 h, 4 µM [20]: > 80%; viability at 48 h, 2 µM [21]: > 80%; viability at 48 h, 7.5 µM [22]: < 80%; viability at 48 h, 3 µM [23]: > 80%; viability at 48 h, 3 µM [24]: > 80%; viability at 48 h, 1 µM [25]: > 80%
C=C(c1ccc(OC)cc1)[C@@H]1c2cc(Oc3cc(C[C@H]4c5cc(OC)c(OC)cc5CCN4C)ccc3O)c(OC)cc2CCN1C | < 80 | Dose-Dependent Effect | – | > 80 | > 80 | > 80 | > 80 | > 80 | > 80 | > 80 | < 80 | > 80 | Active | > 80 | Dose-Dependent Effect | > 80 | < 80 | –
C=C(c1ccc(O)c(Oc2cc3c(cc2OC)CCN(C)[C@@H]3Cc2ccc(OC)cc2)c1)[C@@H]1c2cc(OC)c(OC)cc2CCN1C | < 80 | Dose-Dependent Effect | 10.7 | > 80 | > 80 | > 80 | > 80 | > 80 | > 80 | > 80 | < 80 | > 80 | Active | > 80 | Dose-Dependent Effect | > 80 | < 80 | –
C=C(c1ccc(O)c(Oc2cc3c(cc2OC)CCN(C)[C@@H]3Cc2ccc(OC)cc2)c1)[C@@H]1c2cc(O)c(OC)cc2CCN1C | < 80 | Dose-Dependent Effect | 8.8 | > 80 | > 80 | > 80 | > 80 | > 80 | < 80 | > 80 | < 80 | > 80 | Active | > 80 | Dose-Dependent Effect | < 80 | – | viability at 48 h, 2.5 µM [5]: > 80%
COc1ccc(C[C@@H]2c3cc(Oc4cc(C[C@H]5c6cc(OC)c(OC)cc6CCN5C)ccc4O)c(OC)cc3CCN2C)cc1 | – | Dose-Dependent Effect | 4.5 | < 80 | < 80 | > 80 | – | > 80 | > 80 | > 80 | – | > 80 | Active | < 80 | Dose-Dependent Effect | – | – | viability at 48 h, 4 µM [20]: > 80%; viability at 48 h, 2 µM [21]: > 80%; viability at 48 h, 7.5 µM [22]: < 80%; viability at 48 h, 3 µM [23]: > 80%; viability at 48 h, 3 µM [24]: > 80%; viability at 48 h, 1 µM [25]: > 80%
COc1ccc(C[C@@H]2c3cc(Oc4cc(C[C@@H]5c6cc(O)c(OC)cc6CCN5C)ccc4O)c(OC)cc3CCN2C)cc1 [ISOLIENSININE] | < 80 | Dose-Dependent Effect | – | > 80 | > 80 | > 80 | > 80 | > 80 | < 80 | > 80 | < 80 | > 80 | Active | > 80 | Dose-Dependent Effect | < 80 | – | viability at 48 h, 2.5 µM [5]: > 80%
C=C(c1ccc(O)c(Oc2cc3c(cc2OC)CCN(C)[C@@H]3Cc2ccc(OC)cc2)c1)[C@H]1c2cc(O)c(OC)cc2CCN1C | – | Dose-Dependent Effect | 4.5 | < 80 | < 80 | > 80 | – | > 80 | – | > 80 | – | > 80 | Active | < 80 | Dose-Dependent Effect | – | – | viability at 48 h, 4 µM [20]: > 80%; viability at 48 h, 2 µM [21]: > 80%; viability at 48 h, 7.5 µM [22]: < 80%; viability at 48 h, 3 µM [23]: > 80%; viability at 48 h, 3 µM [24]: > 80%; viability at 48 h, 1 µM [25]: > 80%

From ChEMBL document CHEMBL5385940 (J Nat Prod, 2024)
